# Screening data from PubChem.
# OXTR agonist = activates the human oxytocin receptor. hit rate 0.32% among 320,000. activation, % at 3 µM. CHO-OTR cells, Fluo-8 calcium fluorescence; normalized: DMSO 0%, oxytocin 100%. P30559;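 active = activation above the mean of all tested compounds plus 3 SD, cutoff set per screening run, cut at about 20% in these data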;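 note: peak over basal fluorescence ratio from a 100 s FLIPR kinetic read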
# V1R ag counter = activates human V1a receptor in oxytocin agonist counter-screen | CHO-V1R cells, Fluo-8 calcium fluorescence, agonist mode; 0% DMSO, 100% 3 nM vasopressin | activation, % at 3 µM | hit rate 0.25% among 320,000 | AID 2797;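 active = activation above the mean activation of all tested compounds plus 3 SD, per screening run, cut at about 20% in these data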;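 note: signal is peak over basal fluorescence ratio across a 100 second FLIPR read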
# Target sequence (P37288 whole entry, looked up): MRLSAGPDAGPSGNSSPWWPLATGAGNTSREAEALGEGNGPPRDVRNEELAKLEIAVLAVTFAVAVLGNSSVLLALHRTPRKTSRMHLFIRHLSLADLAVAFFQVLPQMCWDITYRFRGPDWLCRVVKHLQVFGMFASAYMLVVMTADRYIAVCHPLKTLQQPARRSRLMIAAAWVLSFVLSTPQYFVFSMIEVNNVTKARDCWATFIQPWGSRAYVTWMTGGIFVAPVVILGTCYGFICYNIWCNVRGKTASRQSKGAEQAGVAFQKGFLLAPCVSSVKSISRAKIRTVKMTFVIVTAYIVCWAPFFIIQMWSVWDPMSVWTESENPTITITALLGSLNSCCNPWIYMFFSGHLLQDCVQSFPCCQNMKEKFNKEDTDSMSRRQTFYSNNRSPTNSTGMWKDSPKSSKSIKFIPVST
# OX1R antag-1 = blocks the human orexin 1 receptor; OX1R-expressing cells, FRET antagonist read-out; inhibition, % at 6.6 µM; AID 485270; hit rate 1.8% among 330,000; in the data active = inhibition mostly above about 38%, no sharp cut-off; inactive = mostly below about 40%;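 note: 0% = agonist challenge alone and 100% = reference antagonist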
# OX1R antag-2 = blocks the human orexin 1 receptor | O43613 | CHO/OX1R cells, Fluo-8 calcium fluorescence, orexin A | inhibition, % at 5 µM | hit rate 0.43% among 330,000;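 active = inhibition above its plate's threshold, mean inhibition of all tested compounds on the plate plus 3 SD, cut at about 37% in these data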;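 note: 0% = orexin A challenge wells and 100% = SB-334867-A antagonist wells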
# OXTR potentiator = human OXTR potentiation; activation, % at 3 µM; AID 2445; P30559; hit rate 0.061% among 320,000; CHO-OTR cells, Fluo-8 calcium fluorescence, potentiator mode; 0% = oxytocin EC15, 100% = EC100;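 active = activation above that plate's cutoff, the mean activation of tested compounds plus 3 SD, cut at about 6.6% in these data, passing the limit was not always enough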;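 note: 100% uses oxytocin at 75 nM as the full agonist control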
#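 Assay system: CHO cell line stably expressing human OTR | Also added: Oxytocin at about EC15, sub-maximal agonist stimulus | Times: Compound 6 min at room temperature before oxytocin, 100 s read | Measured by: Fluo-8 intracellular calcium fluorescence, ex 470-495, em 515-575 nm | Controls: EC15 oxytocin alone as 0%, 75 nM oxytocin as 100%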
# CHO parental Ca = counter-screen: ATP calcium response change in parental CHO cells | parental CHO-K1, ATP-induced calcium, Fluo-8 fluorescence | inhibition, % at 5.6 µM | hit rate 0.63% among 330,000;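 active = inhibition above that plate's mean sample inhibition plus 3 SD, cut at about 26% in these data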;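 note: 0% = ATP-challenged DMSO wells and 100% = DMSO wells without ATP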
#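 Test system: parental CHO cells; detection: calcium-sensitive Fluo-8 fluorescence; evaluation: percent inhibition of calcium signal; also added: ATP as calcium-mobilizing challenge; repeats: one well per compound; control set: ATP-challenged DMSO wells low, unchallenged DMSO wells high; compound: single nominal dose of 5.6 µM per compound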
# Numbers without * were called inactive; x = not tested or not shown. Sampled rows, rich in hits. Any-hit rate of the full collection: about 2.7%.
SMILES,OXTR agonist,V1R ag counter,OX1R antag-1,OX1R antag-2,OXTR potentiator,CHO parental Ca
O=C(N/N=C/c1cc2c(cc1Br)OCO2)c1cc2ccccc2o1,-1.9,1.1,76.0*,-1.3,-8.2,-16.0
O=C(/C=C/CCc1ccc2c(c1)OCO2)N1CCCCC1,0.6,0.2,6.7,-5.1,-5.9,-0.1
C=CCOC(=O)c1ccc(N2CCN(c3ccccc3)CC2)nc1,1.5,0.4,3.4,-14.7,-8.4,-18.0
O=C(COc1ccccc1C(=O)O)NC1CCCc2ccccc21 (configuration not stated),-0.8,-0.5,12.0,-30.3,-1.9,-4.1
CC1(c2ccccc2)NC(=O)N(CC(=O)Nc2ccc([N+](=O)[O-])cc2)C1=O (configuration not stated),-0.6,0.8,24.7,0.3,-10.7,6.8
Nc1ccc(-c2nnnn2-c2ccc(N)cc2)cc1,1.3,0.3,0.6,-12.7,0.0,27.8*
CCN(CC)S(=O)(=O)c1ccc(NC(=O)Nc2cccc(C(F)(F)F)c2)cc1,15.1,13.2,12.1,5.6,-6.6,34.9*
COc1cc2c(cc1OC)C(C)N(C(=O)c1cc3c(C)cc(C)cc3[nH]1)CC2 (configuration not stated),-0.2,-0.1,8.9,-19.6,-9.4,-27.4
N#Cc1ccc(C(=O)CN2CCN(c3ccccc3)CC2)cc1,-0.2,0.1,12.7,-24.4,-6.0,-4.8
O=C(Nc1ccc(Cl)cc1)Nc1ccc(Cl)c(Cl)c1,18.2,13.8,43.3*,84.3*,-10.8,79.4*
O=C(COC(=O)c1ccc[n+]([O-])c1)Nc1ccc([N+](=O)[O-])cc1C(F)(F)F,7.0,14.3,33.0*,-11.7,-7.2,-3.6
COc1ccc(CNCCC(c2ccc(OC)cc2)c2ccccc2OC)cc1 (configuration not stated),8.7,7.0,8.3,-23.1,-17.4,-15.3
O=C(Oc1c(Br)cc([N+](=O)[O-])cc1Br)c1cccnc1,5.1,9.9,52.7*,-15.1,-17.6,-1.1
COc1ccccc1NC(=O)c1nn(-c2ccccc2)ccc1=O,-1.8,0.0,71.0*,6.2,-1.2,-8.6
CC(=O)c1nn(-c2ccccc2)cc1C(=O)c1ccc(Br)cc1,-2.0,-1.1,11.3,9.5,-7.6,40.2*
CCC(c1nnc(SC(C)C(=O)NC2CC2)n1-c1ccc(OC)cc1)N(C)C (configuration not stated),0.3,-0.2,2.4,-29.5,-3.0,-6.2
NS(=O)(=O)c1ccc(CCNCc2cc(Br)ccc2OCc2ccccc2F)cc1,17.6,9.8,20.0,48.6*,-16.0,59.6*
CCc1ccc(CN(C)C(=O)c2cc(COc3ccc(OC)cc3Cl)on2)nc1,2.2,4.4,30.9,-39.0,-2.3,-17.8
CCn1c(O)c(C=Nc2ccccc2)sc1=S,-2.5,-1.4,59.4*,-20.6,-7.5,-14.2
CCCCCCCCC(=O)NNC(=O)c1c(O)c2ccccc2n(CCC)c1=O,-0.6,0.8,16.4,-12.9,-10.7,33.6*
Cc1cccc(C(=O)n2c(=S)nc3cc(C)ccn32)c1,-0.2,1.9,41.4*,-6.5,0.9,-11.8
Cc1cccc(NS(=O)(=O)c2ccc(C3CCCCC3)cc2)c1,3.0,3.3,0.1,51.1*,-20.5,47.9*
CCC(Sc1nc(C)cc(C)n1)C(=O)Nc1nccs1 (configuration not stated),-0.3,-1.2,-6.0,-13.6,-8.8,-0.6
C=CCn1c(SCC(=O)c2cc(C)n(C(C)COC)c2C)nc2sc(C)c(C)c2c1=O (configuration not stated),-1.2,-0.7,10.4,-6.0,-3.4,35.9*
CCCSc1cc(NCCOC(=O)CCC)c([N+](=O)[O-])c2nonc12,-3.7,-0.1,66.4*,-12.2,-0.3,-9.2
SMILES,OXTR agonist,V1R ag counter,OX1R antag-1,OX1R antag-2,OXTR potentiator,CHO parental Ca
NC(=O)CSc1nnc(-c2ccc([N+](=O)[O-])cc2)o1,0.8,-0.1,54.8*,-11.2,-4.5,11.9
CCc1nnc(N2C(=O)c3cccc4cccc(c34)C2=O)s1,-1.2,-0.7,70.8*,-16.2,3.7,-18.1
Nc1nc(N)c(N=Nc2ccc(S(N)(=O)=O)cc2)c(=O)[nH]1,1.8,0.3,25.3,-4.9,-3.6,-11.1
O=[N+]([O-])c1cccc2ccc(/C=C/c3ccc(Cl)cc3)nc12,-1.4,0.2,22.2,-27.4,-8.1,-18.6
O=C(Cn1nc(C(=O)O)c2ccccc2c1=O)Nc1cccc(S(=O)(=O)N2CCCCCC2)c1,8.2,9.4,32.1,42.6*,-10.0,32.5*
Oc1ccc(Br)cc1/C=N/NC(=S)NCCc1ccccc1,-0.7,0.9,17.4,6.9,-8.3,33.8*
COc1ccccc1NC(=O)c1ccc(NC(=O)CSc2nc(N)cc(=O)[nH]2)cc1,-0.4,0.5,5.5,-15.1,0.9,-0.8
CC(C)c1cc(-c2cc(C(=O)NCc3ccccc3)on2)nc(NCC2CC2)n1,30.6*,35.3*,1.0,62.1*,-18.2,44.2*
Cc1cc(=O)n2[nH]c(N)c(N=Nc3ccccc3)c2n1,-1.0,-0.8,19.8,-8.8,-3.6,-2.0
CCOC(=O)CSc1ncnc2c(C(=O)OCC)c3n(c12)CCC3,-1.5,-0.5,5.2,-14.6,2.8,-10.5
Cc1ccc(C(=O)c2ccc([N+](=O)[O-])cc2)c(C)c1,-2.6,-1.9,21.0,-7.6,-6.8,-13.6
CCS(=O)(=O)c1ncc(Cl)c(C(=O)Nc2ccc(S(=O)(=O)N3CCC(C)CC3)cc2)n1,-2.9,0.1,46.5*,24.5,-9.5,40.9*
CC(=O)N1CCC(N(CCCOC(C)C)S(=O)(=O)c2ccc([N+](=O)[O-])cc2)CC1,0.3,0.5,45.7*,-36.3,-6.5,-7.6
CC(Oc1ccccc1)C(=O)N1CCN=C1SCc1ccccc1F (configuration not stated),0.9,0.9,28.3,-22.2,-5.6,39.5*
CC(C)CNC(=S)N1CCC(c2nc(-c3ccc(F)cc3)no2)CC1,12.9,10.6,21.4,19.1,-9.3,47.7*
Oc1ccc(-c2n[nH]c(C(F)(F)F)c2-c2ccccc2)c(O)c1,0.8,1.8,20.9,14.7,-24.7,56.6*
CC(C)(C)OC(=O)[C@H](Cc1ccccc1)NC(=O)c1nc[nH]c1C(=O)NCc1ccccc1,-0.5,0.8,5.8,-30.1,7.5,-23.6
CCCCC#Cc1ccc(C(=O)NNC(=O)Nc2ccccc2)o1,-1.9,-0.5,5.3,-18.6,-2.9,35.4*
CC1CN(C(=O)c2ccccc2OCc2ccc(Cl)cc2Cl)CC(C)O1 (configuration not stated),-2.9,-1.4,3.0,-15.9,0.8,-24.4
CCOC(=O)C1CCCN(C(=O)C2c3ccccc3Oc3ccccc32)C1 (configuration not stated),43.7*,34.8*,44.9*,21.9,-4.5,22.1
